The record followed here is ChEMBL document CHEMBL6134899 (J Med Chem, 2025).

Molecules are shown by their SMILES. Calls of active or inactive are those of the source. The rule behind the calls is not given here.

In series [1] the target is Sodium-dependent dopamine transporter (Homo sapiens) (UniProt Q01959). As to the kind of experiment: Inhibition of DAT receptor (unknown origin) at 100 nM.
Series [2] addresses Sodium-dependent serotonin transporter (Homo sapiens) (UniProt P31645). The series is described as follows: Inhibition of SERT receptor (unknown origin) at 100 nM.
Series [3] concerns the target Sodium-dependent noradrenaline transporter (Homo sapiens) (UniProt P23975). To be noted: dose 10-100 nM.
Series [4] is described as follows: Drug accumulation in C57BL/6JRJ mouse brain at 5 mg/kg, iv followed by 1 week after washout period treated at 5 mg/kg, po followed by 1 week after washout period treated at 5 mg/kg, po measured after 30 mins. To be noted: in vivo, 168 h, time 1 weeks. The series is classed as ADME, organism-based. The essentials: (§1)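 The same four C57BL/6JRJ mice (2 male, 2 female) first had i.v. and then oral PK runs, each followed by 1 week washout. They were then gavaged with 5 mg/kg in saline at 5 mL/kg. At 30 min they were decapitated under isoflurane, and blood and tissues were harvested. Tissue levels were quantified by LC-ESI-MS/MS and given as mean ± SD of four mice.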

Series [5] in a line: Drug accumulation in C57BL/6JRJ mouse adrenal gland at 5 mg/kg, iv followed by 1 week after washout period treated at 5 mg/kg, po followed by 1 week after washout period treated at 5 mg/kg, po measured after 30 mins. To be noted: in vivo, 168 h, time 1 weeks. The series is classed as ADME, organism-based. A digest of the protocol: as §1
The nature of series [6]: Acute toxicity in C57BL6/J mouse assessed as piloerection at 1.0 to 10 mg/kg, ip. The series is classed as organism-based. The settings on record: in vivo, dose 1-10 mg/kg. The essentials:
(§2)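 Male mice, 12 weeks old, were handled for 10 days and rotarod-trained before dosing. Each received 1.0 or 10 mg/kg i.p. (n = 7) or vehicle, 0.5% DMSO (n = 6), at 1% body-weight volume. Animals were held 40 min in a separate cage, then observed during rotarod, light/dark box and rectal temperature tests for signs of toxicity. Sacrifice was 1 h post-dose.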

Series [7] is described as follows: Acute toxicity in C57BL6/J mouse assessed as hunched posture at 1.0 to 10 mg/kg, ip. The class given is organism-based. The settings on record: in vivo, dose 1-10 mg/kg. The essentials: as §2
Series [8] can be described thus: Acute toxicity in C57BL6/J mouse assessed as convulsions at 1.0 to 10 mg/kg, ip. The class given is organism-based. To be noted: in vivo, dose 1-10 mg/kg. The essentials:
as §2

Series [9] can be described thus: Acute toxicity in C57BL6/J mouse assessed as gastrointestinal distress at 1.0 to 10 mg/kg, ip. The series is classed as organism-based. The settings on record: in vivo, dose 1-10 mg/kg. The essentials:
as §2

The nature of series [10]: AUC in C57BL/6JRJ mouse at 5 mg/kg, iv measured up to 24 hrs. The class given is ADME, organism-based. To be noted: in vivo. A digest of the protocol: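 C57BL/6JRJ mice, 8–9 weeks old (2 male, 2 female), received 5 mg/kg (dose based on free salt MW) in 0.9% saline at 5 mL/kg by tail-vein injection after tail warming. Tail-vein blood microsamples (<20 μL) were taken at 5, 15, 30 min and 1, 1.5, 2, 4, 8 and 24 h, quantified by MRM LC-ESI-MS/MS, and reported as mean ± SD of four mice.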

The target of series [11] is Sodium-dependent dopamine transporter (Homo sapiens) (UniProt Q01959). The series is described as follows: Displacement of [3H]BTCP from recombinant human DAT receptor expressed in CHO cells at 10 uM incubated for 120 mins by scintillation counting method. The class given is cell-based. The essentials:
(§3)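 Radioligand displacement run by a commercial provider, with test compound at 10 μM. Reported as mean ± SD of two independent measurements, each in duplicate.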

For series [12], the target named is Sodium-dependent serotonin transporter (Homo sapiens) (UniProt P31645). The series is described as follows: Displacement of [3H]imipramine from recombinant human SERT receptor expressed in CHO cells at 10 uM incubated for 60 mins by scintillation counting method. The series is classed as cell-based. The essentials: as §3
Sequence of Sodium-dependent serotonin transporter (Homo sapiens) (P31645 whole entry, looked up): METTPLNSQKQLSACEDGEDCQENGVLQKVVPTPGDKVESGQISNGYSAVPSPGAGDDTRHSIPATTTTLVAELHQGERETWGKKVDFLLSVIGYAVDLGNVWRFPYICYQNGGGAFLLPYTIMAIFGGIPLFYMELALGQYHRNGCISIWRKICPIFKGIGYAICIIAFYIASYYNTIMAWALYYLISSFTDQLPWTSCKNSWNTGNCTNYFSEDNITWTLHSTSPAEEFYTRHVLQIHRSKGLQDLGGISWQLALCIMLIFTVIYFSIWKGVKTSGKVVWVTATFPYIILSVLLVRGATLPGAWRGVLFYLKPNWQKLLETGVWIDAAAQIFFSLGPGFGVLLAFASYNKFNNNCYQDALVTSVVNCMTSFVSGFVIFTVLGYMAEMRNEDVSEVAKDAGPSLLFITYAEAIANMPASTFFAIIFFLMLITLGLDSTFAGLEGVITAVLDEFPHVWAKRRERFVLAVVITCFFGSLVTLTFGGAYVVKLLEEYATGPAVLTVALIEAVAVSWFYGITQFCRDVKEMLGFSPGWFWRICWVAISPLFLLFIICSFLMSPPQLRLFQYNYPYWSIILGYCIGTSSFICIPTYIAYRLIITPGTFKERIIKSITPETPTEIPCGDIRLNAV

Sequence of Sodium-dependent dopamine transporter (Homo sapiens) (Q01959 whole entry): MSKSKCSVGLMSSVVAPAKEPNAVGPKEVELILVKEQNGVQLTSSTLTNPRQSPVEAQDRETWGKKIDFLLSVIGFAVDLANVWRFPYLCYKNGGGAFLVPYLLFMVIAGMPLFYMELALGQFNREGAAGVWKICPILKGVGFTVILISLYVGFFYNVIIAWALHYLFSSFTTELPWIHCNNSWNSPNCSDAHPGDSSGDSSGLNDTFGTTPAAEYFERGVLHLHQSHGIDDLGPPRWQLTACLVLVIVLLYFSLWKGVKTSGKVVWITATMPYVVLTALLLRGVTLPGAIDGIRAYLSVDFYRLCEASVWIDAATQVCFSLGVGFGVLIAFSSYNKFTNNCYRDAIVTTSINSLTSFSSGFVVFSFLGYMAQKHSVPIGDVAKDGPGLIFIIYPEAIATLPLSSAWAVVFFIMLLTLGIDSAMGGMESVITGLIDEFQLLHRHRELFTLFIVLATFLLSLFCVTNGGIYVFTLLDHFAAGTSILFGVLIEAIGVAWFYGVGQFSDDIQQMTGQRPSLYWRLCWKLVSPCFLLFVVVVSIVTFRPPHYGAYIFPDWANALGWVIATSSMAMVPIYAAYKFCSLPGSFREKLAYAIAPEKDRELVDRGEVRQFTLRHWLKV
Sequence of Sodium-dependent noradrenaline transporter (Homo sapiens) (P23975 whole entry): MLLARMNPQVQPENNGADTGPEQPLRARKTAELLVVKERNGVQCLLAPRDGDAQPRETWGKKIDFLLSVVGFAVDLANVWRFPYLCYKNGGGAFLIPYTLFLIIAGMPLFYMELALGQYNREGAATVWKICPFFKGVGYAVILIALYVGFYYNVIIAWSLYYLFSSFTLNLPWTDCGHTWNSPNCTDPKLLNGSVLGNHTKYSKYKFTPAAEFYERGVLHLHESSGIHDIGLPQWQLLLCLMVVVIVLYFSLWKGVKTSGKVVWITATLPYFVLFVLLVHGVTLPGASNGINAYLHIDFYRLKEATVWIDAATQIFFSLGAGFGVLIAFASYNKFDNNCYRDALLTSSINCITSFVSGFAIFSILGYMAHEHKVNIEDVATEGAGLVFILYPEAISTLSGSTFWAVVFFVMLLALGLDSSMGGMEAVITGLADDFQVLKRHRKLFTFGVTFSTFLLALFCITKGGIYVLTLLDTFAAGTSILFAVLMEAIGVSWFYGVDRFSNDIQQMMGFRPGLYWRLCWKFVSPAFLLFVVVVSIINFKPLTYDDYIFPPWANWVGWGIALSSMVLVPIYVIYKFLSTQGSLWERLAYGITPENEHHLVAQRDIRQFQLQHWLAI

As to `Clc1cccc(CN2CCCC[C@H]3NCC[C@H]32)c1`, the inhibition entry in series [1], in series [2] and in series [3] was “Active” throughout.
Turning to `c1ccc(CN2CCCC[C@H]3NCC[C@H]32)cc1`, the Drug uptake result in series [4] and in [5] was “Active” in each case. The Activity result in series [6], in series [7], in series [8] and in series [9] was “Non-toxic” each time. In addition, the AUC in series [10] was 47948 ng·min/mL.
For the compound `Fc1cccc(CN2CCCC[C@H]3NCC[C@H]32)c1`, the inhibition result in [1], in [2] and in series [3] was “Active” in each case.
Turning to `Clc1ccc(CN2CCCC[C@H]3NCC[C@H]32)cc1`, the inhibition entry in [1], in series [2] and in series [3] was “Active” each time.
With `c1ccc(CN2CCCC[C@@H]3NCCC[C@H]32)cc1`, the result in series [11] and in series [12] was Active.
Regarding `c1ccc(CN2CCCC[C@@H]3NCCCC[C@H]32)cc1`, the outcome in series [11] and in series [12] was Active.
Consider `Brc1cccc(CN2CCCC[C@H]3NCC[C@H]32)c1`, for which the inhibition entry in [1], in [2] and in series [3] was “Active” each time.
In the case of `c1ccc(CN2CCCC[C@H]3NCCC[C@H]32)cc1`, the outcome in series [11] and in [12] was Active.
Regarding `Clc1ccccc1CN1CCCC[C@H]2NCC[C@H]21`, the inhibition result in series [1], in series [2] and in [3] was “Active” each time.
`Clc1cccc(CN2CCCC[C@H]3NCC[C@H]32)c1Cl`: the inhibition entry in series [1], in series [2] and in [3] was “Active” in each case.
In the case of `Clc1cc(Cl)cc(CN2CCCC[C@H]3NCC[C@H]32)c1`, the inhibition result in [1], in [2] and in series [3] was “Active” each time.
